Molecules are shown by their SMILES. Activity calls are given as the source filed them. The rule behind the calls is not given here.

Activity data for one compound are collected here from ChEMBL document CHEMBL1255440, “An antimicrobial peptide that targets DNA repair intermediates in vitro inhibits Salmonella growth within murine macrophages” (Antimicrob Agents Chemother, 2010).

This assay concerns Salmonella typhimurium. In words: Antibacterial activity against 1 MOI Salmonella enterica subsp. enterica serovar Typhimurium infected in mouse J774A1 cells assessed as reduction in bacterial growth at 2.5 times MIC. The class given is functional, organism-based. Conditions: J774.A1. An outline of the steps:
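J774A.1 cells or thioglycolate-elicited BALB/c peritoneal macrophages seeded at 200,000/well, overnight 37°C 5% CO2; infected with GFP strain SDT1416, 1 h invasion, washed, 1 h in DMEM with 15 μg/ml gentamicin. Then fresh DMEM plus 15 μg/ml gentamicin with or without peptide (DMSO vehicle) for 24 h at 37°C; macrophages lysed with 1% Triton X-100, plated on LB agar for CFU.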

For the compound `N=C(N)NCCC[C@H](NC(=O)[C@H](CS)NC(=O)[C@H](Cc1ccc(O)cc1)NC(=O)[C@H](Cc1c[nH]c2ccccc12)NC(=O)[C@H](CCCNC(=N)N)NC(=O)[C@@H](N)Cc1c[nH]c2ccccc12)C(=O)O`, the outcome was Active.
